The values that follow come from article PMC6104635 (ACS chemical neuroscience, 2018).

What all share (assay type): cell-based
One assay addresses rat M3 (Rattus norvegicus, UniProt P08483). Put plainly: mAChR selectivity, PAM activity at rat M3.
Another assay addresses human M3 (Homo sapiens, UniProt P20309). Put plainly: mAChR selectivity, PAM activity at human M3.
The next assay deals with T1, human M2 (Homo sapiens, UniProt P08172).
T1 sequence (P08172 1-466): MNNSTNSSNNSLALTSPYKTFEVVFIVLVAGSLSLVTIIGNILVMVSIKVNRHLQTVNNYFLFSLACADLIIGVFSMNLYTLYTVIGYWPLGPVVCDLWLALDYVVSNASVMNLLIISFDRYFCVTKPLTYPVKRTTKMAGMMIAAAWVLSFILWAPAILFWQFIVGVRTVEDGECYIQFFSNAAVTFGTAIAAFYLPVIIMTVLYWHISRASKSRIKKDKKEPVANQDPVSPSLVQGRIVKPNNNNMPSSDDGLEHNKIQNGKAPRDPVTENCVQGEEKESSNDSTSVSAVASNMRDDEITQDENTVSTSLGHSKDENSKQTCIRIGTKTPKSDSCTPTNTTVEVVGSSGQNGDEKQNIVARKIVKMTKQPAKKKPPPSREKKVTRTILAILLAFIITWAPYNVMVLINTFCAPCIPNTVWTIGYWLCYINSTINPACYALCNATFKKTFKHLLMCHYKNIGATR
Briefly: mAChR selectivity, PAM activity at human M2. The conditions noted are these: result in words.

Another assay deals with T2, rat M2 (Rattus norvegicus, UniProt P10980).
T2 sequence (P10980 1-466): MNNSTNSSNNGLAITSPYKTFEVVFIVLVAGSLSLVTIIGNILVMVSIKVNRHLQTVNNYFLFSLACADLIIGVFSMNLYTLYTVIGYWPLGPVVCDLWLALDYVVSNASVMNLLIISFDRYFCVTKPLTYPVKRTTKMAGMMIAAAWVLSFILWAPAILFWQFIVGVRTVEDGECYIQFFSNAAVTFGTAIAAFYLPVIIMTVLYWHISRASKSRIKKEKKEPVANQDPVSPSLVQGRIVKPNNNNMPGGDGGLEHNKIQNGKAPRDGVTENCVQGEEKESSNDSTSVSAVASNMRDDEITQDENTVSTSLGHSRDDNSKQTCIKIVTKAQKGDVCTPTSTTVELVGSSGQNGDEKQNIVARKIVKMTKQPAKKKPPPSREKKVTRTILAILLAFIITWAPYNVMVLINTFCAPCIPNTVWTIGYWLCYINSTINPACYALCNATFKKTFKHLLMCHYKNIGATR
Put plainly: mAChR selectivity, PAM activity at rat M2. The note with it: result in words.

The target in a further assay is T3, rat M5 (Rattus norvegicus, UniProt P08911).
T3 sequence (P08911 1-531): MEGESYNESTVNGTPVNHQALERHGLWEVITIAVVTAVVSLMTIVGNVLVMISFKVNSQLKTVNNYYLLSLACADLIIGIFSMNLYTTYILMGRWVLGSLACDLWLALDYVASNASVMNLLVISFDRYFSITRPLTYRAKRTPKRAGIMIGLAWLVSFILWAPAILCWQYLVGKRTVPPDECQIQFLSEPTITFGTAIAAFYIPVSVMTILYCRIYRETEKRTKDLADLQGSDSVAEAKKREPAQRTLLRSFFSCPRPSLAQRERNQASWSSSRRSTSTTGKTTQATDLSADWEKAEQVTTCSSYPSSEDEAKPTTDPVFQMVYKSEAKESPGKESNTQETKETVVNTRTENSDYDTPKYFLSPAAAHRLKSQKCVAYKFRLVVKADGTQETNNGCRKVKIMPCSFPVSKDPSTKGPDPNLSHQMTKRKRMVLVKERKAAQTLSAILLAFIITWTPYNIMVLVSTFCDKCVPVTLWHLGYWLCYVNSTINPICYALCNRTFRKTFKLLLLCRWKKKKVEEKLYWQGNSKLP
Briefly: calcium mobilization assay, rM5-CHO cells, FDSS7000. The note with it: PAM, functional calcium assay, n = 3. The method in brief:
(§1)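 CHO cells stably expressing human or rat M5 were grown in Ham's F-12 with 10% FBS, 20 mM HEPES and 500 μg/mL G418 (37 °C, 5% CO2), then plated at 20 000 cells/well without G418 the day before. Cells were loaded with 1.15 μM Fluo-4 AM for 45 min at 37 °C in HBSS, 20 mM HEPES and 2.5 mM probenecid. Test compound was given as a 10-point 1:3 series from 30 μM final for 2.5 min, then ACh EC20 for 1 min, with calcium read on FDSS7000. EC50 and efficacy came from a four-parameter logistic fit.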

In the next assay the target is T4, human M5 (Homo sapiens, UniProt P08912).
T4 sequence (P08912 1-532): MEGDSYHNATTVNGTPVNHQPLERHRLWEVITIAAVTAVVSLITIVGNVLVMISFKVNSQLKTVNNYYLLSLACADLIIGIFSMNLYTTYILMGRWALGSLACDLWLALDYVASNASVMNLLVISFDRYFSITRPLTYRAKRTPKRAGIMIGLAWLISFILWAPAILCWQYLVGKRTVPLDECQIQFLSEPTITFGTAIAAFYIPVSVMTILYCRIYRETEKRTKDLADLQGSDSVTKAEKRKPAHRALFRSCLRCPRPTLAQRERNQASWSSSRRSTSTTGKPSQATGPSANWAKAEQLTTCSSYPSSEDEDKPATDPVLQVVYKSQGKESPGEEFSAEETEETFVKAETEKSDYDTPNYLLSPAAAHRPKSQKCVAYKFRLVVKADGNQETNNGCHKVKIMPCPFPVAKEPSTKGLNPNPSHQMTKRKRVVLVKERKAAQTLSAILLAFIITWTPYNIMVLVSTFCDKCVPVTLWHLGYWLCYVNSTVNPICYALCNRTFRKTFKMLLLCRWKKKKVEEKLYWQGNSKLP
Briefly: calcium mobilization assay, hM5-CHO cells, FDSS7000. The method in brief:
as §1

[1] abbreviates: PAM, functional calcium assay, n = 3.

Several values for one entry are separate records, joined by “and”; a condition that tells them apart may be missing. Equal values may be shown once. Where only a bound is given, the exact number is not on record here.

A word on the EC50: it is the concentration that produces a half-maximal response.

human M3, sequence (P20309 whole entry): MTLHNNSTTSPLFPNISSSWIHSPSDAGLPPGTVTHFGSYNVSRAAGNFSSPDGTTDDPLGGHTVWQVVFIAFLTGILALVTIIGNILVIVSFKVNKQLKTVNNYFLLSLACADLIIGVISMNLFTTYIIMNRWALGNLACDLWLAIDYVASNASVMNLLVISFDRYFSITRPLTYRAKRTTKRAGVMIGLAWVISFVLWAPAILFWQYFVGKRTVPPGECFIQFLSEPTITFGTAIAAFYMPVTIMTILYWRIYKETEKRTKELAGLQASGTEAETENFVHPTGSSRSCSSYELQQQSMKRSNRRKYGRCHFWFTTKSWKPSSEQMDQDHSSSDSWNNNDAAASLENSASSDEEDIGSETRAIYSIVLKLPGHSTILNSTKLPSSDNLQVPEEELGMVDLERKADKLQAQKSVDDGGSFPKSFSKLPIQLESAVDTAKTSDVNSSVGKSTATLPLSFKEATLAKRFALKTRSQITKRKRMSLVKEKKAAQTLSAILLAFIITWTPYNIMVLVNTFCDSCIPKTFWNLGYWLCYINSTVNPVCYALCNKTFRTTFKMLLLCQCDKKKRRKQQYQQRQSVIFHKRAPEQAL
rat M3, sequence (P08483 whole entry): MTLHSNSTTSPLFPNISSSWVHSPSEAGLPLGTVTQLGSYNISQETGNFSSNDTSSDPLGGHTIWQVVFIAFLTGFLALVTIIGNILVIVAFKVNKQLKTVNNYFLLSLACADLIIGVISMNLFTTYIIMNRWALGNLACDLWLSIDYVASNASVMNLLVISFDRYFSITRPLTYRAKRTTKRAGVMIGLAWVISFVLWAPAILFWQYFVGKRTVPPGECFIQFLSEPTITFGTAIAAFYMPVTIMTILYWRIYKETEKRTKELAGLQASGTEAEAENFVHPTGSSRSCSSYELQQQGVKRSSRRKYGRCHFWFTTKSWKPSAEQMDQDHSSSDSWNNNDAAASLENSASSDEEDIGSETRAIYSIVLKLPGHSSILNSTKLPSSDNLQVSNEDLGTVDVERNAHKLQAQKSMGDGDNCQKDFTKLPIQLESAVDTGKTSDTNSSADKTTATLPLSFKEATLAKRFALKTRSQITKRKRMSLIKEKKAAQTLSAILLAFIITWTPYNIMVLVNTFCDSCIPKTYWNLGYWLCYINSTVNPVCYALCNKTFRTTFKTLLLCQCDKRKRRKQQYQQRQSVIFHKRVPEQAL

For the molecule `CCCN(C(=O)C1CCN(S(=O)(=O)c2ccc3[nH]ncc3c2)CC1)[C@@H]1CCc2c(F)cccc21` [Compound 18g], at rat M3, the “rat M3 % ACh Max” value turned out to be 51 % ACh Max. Besides, the EC50 turned out to be 772 nM on rat M3 (read-out: rat M3 EC50); 466 nM on human M3 (read-out: human M3 EC50, PAM activity); 74 nM on rat M5 (read-out: rM5 EC50); 41 nM at human M5 (read-out: hM5 EC50, PAM, functional calcium assay, n = 3). The “selectivity for M5 versus M3” value at human M3 (M5-preferring PAM) is listed as 10 fold. For the same molecule, the “human M3 % ACh Max” value at human M3 (PAM activity) was determined as 71 % ACh Max. The “human M2 PAM activity” value at human M2 is “inactive”. Besides, the “rat M2 PAM activity” value at rat M2 is “inactive”. In addition, the “rM5 % ACh Max” value at rat M5 is 76 % ACh Max and 76 ± 7 % ACh Max. The “rM5 pEC50 ± SEM” value at rat M5 is 7.13 ± 0.04. Besides, the “hM5 % ACh Max” value at human M5 (setting [1]) was 74 % ACh Max and 74±6 % ACh Max. Besides, on human M5 (setting [1]), the “hM5 pEC50 ± SEM” value was found to be 7.46±0.15. For the same molecule, the “increase in M5 PAM potency relative to 18a” value on human M5 (hM5) is more than 10 fold.
